Measurements from ChEMBL document CHEMBL1154315, “Discovery of 3-(2-cyano-4-pyridyl)-5-(4-pyridyl)-1,2,4-triazole, FYX-051 - a xanthine oxidoreductase inhibitor for the treatment of hyperuricemia [corrected]” (Bioorg Med Chem Lett, 2009).
pIC50: −log10 of the molar value.

What was measured:
[1] = system: Rattus norvegicus; experiment: Reduction of uric acid level in rat serum at 3 mg/kg, po after 6 hrs by phosphotungstic acid method; assay type: functional; set-up: scale not given: the % may be the effect or the level left
How it was run: (§1)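 Rats were dosed orally. Blood was drawn from the orbital sinus 2 or 6 h later, clotted 1 h at room temperature and centrifuged. Serum uric acid was measured by the phosphotungstic acid method. Values are mean ± SD of at least three rats.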

[2] = system: Rattus norvegicus; experiment: Reduction of uric acid level in rat serum at 0.3 mg/kg, po after 6 hrs by phosphotungstic acid method; assay type: functional; set-up: scale not given: the % may be the effect or the level left; how it was run: as §1
[3] = target: T1, Xanthine dehydrogenase/oxidase (Bos taurus, UniProt P80457); experiment: Inhibition of bovine milk XOR-mediated uric acid formation after 15 mins by spectrophotometer
T1 sequence (P80457 whole entry): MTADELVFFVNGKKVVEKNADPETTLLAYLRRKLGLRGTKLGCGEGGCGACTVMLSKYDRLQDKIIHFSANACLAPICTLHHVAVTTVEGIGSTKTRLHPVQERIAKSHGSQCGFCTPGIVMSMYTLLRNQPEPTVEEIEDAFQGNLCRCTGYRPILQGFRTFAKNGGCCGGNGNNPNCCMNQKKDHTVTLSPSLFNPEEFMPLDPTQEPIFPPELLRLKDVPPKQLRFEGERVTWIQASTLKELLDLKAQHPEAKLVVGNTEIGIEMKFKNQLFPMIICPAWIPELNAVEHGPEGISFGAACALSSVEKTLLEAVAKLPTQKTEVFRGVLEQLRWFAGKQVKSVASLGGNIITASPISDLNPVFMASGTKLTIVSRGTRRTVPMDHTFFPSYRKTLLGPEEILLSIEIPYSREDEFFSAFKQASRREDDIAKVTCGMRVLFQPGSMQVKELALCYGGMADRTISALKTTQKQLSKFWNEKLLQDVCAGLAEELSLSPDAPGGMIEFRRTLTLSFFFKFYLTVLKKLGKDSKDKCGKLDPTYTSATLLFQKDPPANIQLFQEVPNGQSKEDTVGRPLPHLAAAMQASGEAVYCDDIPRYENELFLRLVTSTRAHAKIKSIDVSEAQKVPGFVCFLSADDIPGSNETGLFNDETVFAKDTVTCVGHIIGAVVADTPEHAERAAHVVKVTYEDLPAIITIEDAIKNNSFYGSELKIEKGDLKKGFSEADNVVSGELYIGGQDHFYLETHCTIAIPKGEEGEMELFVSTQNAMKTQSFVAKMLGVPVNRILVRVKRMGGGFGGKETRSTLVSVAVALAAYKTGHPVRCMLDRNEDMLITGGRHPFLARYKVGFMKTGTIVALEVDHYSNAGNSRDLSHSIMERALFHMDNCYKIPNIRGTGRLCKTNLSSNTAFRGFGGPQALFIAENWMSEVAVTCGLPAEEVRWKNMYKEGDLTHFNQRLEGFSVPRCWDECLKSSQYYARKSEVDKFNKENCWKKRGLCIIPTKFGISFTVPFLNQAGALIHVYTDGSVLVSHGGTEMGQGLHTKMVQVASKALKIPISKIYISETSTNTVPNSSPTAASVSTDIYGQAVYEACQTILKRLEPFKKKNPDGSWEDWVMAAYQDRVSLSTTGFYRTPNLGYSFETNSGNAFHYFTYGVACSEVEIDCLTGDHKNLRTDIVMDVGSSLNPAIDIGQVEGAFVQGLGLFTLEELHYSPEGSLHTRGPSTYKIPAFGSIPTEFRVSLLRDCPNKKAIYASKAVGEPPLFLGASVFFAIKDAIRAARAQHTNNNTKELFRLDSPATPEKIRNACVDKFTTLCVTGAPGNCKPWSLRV

[4] = system: Rattus norvegicus; experiment: Reduction of uric acid level in rat serum at 1 mg/kg, po after 6 hrs by phosphotungstic acid method; assay type: functional; set-up: scale not given: the % may be the effect or the level left; how it was run: as §1
[5] = target: CYP3A4 (Homo sapiens, UniProt P08684); experiment: Inhibition of CYP3A4 in human liver microsomes assessed as inhibition of testosterone hydroxylation at 10 uM by HPLC analysis; assay type: ADME, Microsome; set-up: dose 10 uM; conditions: probe testosterone (hydroxylation)
Sequence of CYP3A4 (P08684 whole entry): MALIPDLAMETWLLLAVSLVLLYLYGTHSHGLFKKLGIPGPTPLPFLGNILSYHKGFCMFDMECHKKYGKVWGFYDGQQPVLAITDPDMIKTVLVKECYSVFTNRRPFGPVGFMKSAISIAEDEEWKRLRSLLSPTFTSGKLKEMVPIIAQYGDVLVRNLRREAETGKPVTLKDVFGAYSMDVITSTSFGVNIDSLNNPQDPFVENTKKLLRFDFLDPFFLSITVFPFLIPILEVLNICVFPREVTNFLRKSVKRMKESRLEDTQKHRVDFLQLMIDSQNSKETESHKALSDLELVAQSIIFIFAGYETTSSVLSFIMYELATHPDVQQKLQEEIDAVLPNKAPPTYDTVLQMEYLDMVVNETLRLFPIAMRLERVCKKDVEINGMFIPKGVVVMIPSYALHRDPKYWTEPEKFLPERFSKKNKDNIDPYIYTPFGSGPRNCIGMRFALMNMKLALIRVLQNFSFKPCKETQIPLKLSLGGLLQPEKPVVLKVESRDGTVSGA

[6] = Cmax in rat at 3 mg/kg, po by LC-MS method; assay type: ADME, organism-based; set-up: dose 3 mg/kg, route oral; conditions: in vivo
How it was run: (§2)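 After oral dosing to rats, jugular vein blood was collected at predetermined times and centrifuged to plasma. Plasma was mixed with acetonitrile containing an internal standard and centrifuged, and the supernatant was analysed by LC–MS.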

[7] = target: T1, Xanthine dehydrogenase/oxidase; experiment: Inhibition of bovine milk XOR-mediated uric acid formation at 10 uM after 15 mins by spectrophotometer; conditions: cattle, 0.25 h
[8] = Cmax in rat at 1 mg/kg, po by LC-MS method; assay type: ADME, organism-based; set-up: dose 1 mg/kg, route oral; conditions: in vivo; how it was run: as §2
[9] = system: Rattus norvegicus; experiment: Reduction of uric acid level in rat serum at 0.3 mg/kg, po after 2 hrs by phosphotungstic acid method; assay type: functional; set-up: scale not given: the % may be the effect or the level left
How it was run: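 Test compound dosed orally to rats; blood drawn from orbital sinus 2 or 6 h post-dose, clotted 1 h at room temperature, centrifuged. Serum uric acid measured by phosphotungstic acid method. Mean ± SD of at least three rats.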

[10] = Bioavailability in rat at 3 mg/kg; assay type: ADME, organism-based; conditions: in vivo
[11] = Half life in rat at 3 mg/kg, po by LC-MS method; assay type: ADME, organism-based; set-up: dose 3 mg/kg, route oral; conditions: in vivo

pIC50 [3] | Structure (SMILES) | Activity [2] [%] | also measured
7.62 | CC(C)COc1ccc(-c2n[nH]c(-c3ccncc3)n2)cn1 | 13.4 | Activity [1]: 13.4%
6.89 | c1cncc(-c2n[nH]c(-c3ccncc3)n2)c1 | – | Activity ([4]; dose 1 mg/kg): -7.7%; inhibition at 10 µM [5]: 10.4%
8.31 | CC(C)COc1ccc(-c2n[nH]c(-c3ccncc3)n2)cc1C#N | 36.3 | –
8.10 | Clc1cc(-c2n[nH]c(-c3ccncc3)n2)ccn1 | – | Cmax [6]: 4360 ng/mL; Activity ([4]; dose 1 mg/kg): 26.5%; inhibition at 10 µM [5]: 54.1%
– | CSc1cc(-c2nc(-c3ccnc(C#N)c3)n[nH]2)ccn1 | -3.7 | –
– | CC(C)COc1cc(-c2nc(-c3ccnc(C#N)c3)n[nH]2)ccn1 | 1.9 | –
– | CC(C)CSc1cc(-c2nc(-c3ccnc(C#N)c3)n[nH]2)ccn1 | -1.4 | –
– | N#Cc1cc(-c2n[nH]c(-c3ccnc(-c4ccccc4)c3)n2)ccn1 | 4.2 | –
7.41 | N#Cc1cc(-c2n[nH]c(-c3ccnc(Cl)c3)n2)ccn1 | 33.6 | Cmax [6]: 5340 ng/mL; inhibition at 10 µM [5]: 3.6%
7.74 | N#Cc1cc(-c2n[nH]c(-c3ccnc(C#N)c3)n2)ccn1 | 32 | –
8.00 | Brc1cc(-c2n[nH]c(-c3ccncc3)n2)ccn1 | -6.2 | –
7.32 | Fc1cc(-c2n[nH]c(-c3ccncc3)n2)ccn1 | -0.2 | inhibition at 10 µM [5]: 40.2%
8.17 | c1ccc(-c2cc(-c3n[nH]c(-c4ccncc4)n3)ccn2)cc1 | -0.4 | –
6.77 | c1cc(-c2n[nH]c(-c3ccncc3)n2)ccn1 | – | Activity ([4]; dose 1 mg/kg): -6.8%; inhibition at 10 µM [5]: 18.5%
– | c1ccc(-c2n[nH]c(-c3ccncc3)n2)nc1 | – | inhibition at 10 µM [5]: 20.3%; inhibition at 10 µM [7]: 31%
7.55 | Cc1cc(-c2nc(-c3ccncc3)n[nH]2)ccn1 | -0.4 | Cmax [8]: 1240 ng/mL; inhibition at 10 µM [5]: 24.7%
6.51 | Cc1cc(-c2n[nH]c(-c3ccnc(C)c3)n2)ccn1 | 26.1 | inhibition at 10 µM [5]: 15.3%
7.42 | N#Cc1ccc(-c2n[nH]c(-c3ccncc3)n2)cn1 | – | Activity ([4]; dose 0.3 mg/kg, in the assay text read “at 0.3 mg/kg” for “at 1 mg/kg”): -4%

pIC50 [3] | Structure (SMILES) | Activity [2] [%] | also measured
6.77 | Cc1cc(-c2nc(-c3ccc(OCC(C)C)nc3)n[nH]2)ccn1 | 13 | –
6.23 | CC(C)COc1ccc(-c2n[nH]c(-c3ccnc(C#N)c3)n2)cn1 | – | Activity [1]: -6.1%
7.52 | Cc1cc(-c2nc(-c3ccc(Cl)c([N+](=O)[O-])c3)n[nH]2)ccn1 | 19.8 | –
8.48 | COc1ccc(-c2n[nH]c(-c3ccncc3)n2)cc1[N+](=O)[O-] | 19.6 | –
8.33 | O=[N+]([O-])c1cc(-c2n[nH]c(-c3ccncc3)n2)ccc1Cl | 0.9 | –
6.77 | CSc1cc(-c2nc(-c3ccnc(C)c3)n[nH]2)ccn1 | 19.2 | –
7.23 | Cc1cc(-c2n[nH]c(-c3ccnc(-c4ccccc4)c3)n2)ccn1 | 8 | –
7.20 | Cc1cc(-c2n[nH]c(-c3ccnc(OCC(C)C)c3)n2)ccn1 | 2.3 | Cmax [6]: 1440 ng/mL
7.34 | Cc1cc(-c2n[nH]c(-c3ccnc(SCC(C)C)c3)n2)ccn1 | 4.5 | –
7.23 | Cc1cc(-c2n[nH]c(-c3ccnc(C#N)c3)n2)ccn1 | 41.1 | Cmax [6]: 3970 ng/mL; inhibition at 10 µM [5]: 4.7%
7.05 | Cc1cc(-c2n[nH]c(-c3ccnc(Cl)c3)n2)ccn1 | 32.9 | Cmax [6]: 4070 ng/mL
7.77 | COc1ccc(-c2n[nH]c(-c3ccnc(C)c3)n2)cc1[N+](=O)[O-] | 19.3 | –
7.51 | COCCOCCOc1ccc(-c2nc(-c3ccnc(C)c3)n[nH]2)cc1C#N | 52 | –
8.00 | Cc1cc(-c2nc(-c3ccc(OCC(C)C)c([N+](=O)[O-])c3)n[nH]2)ccn1 | 39.1 | –
8.43 | CC(C)COc1ccc(-c2n[nH]c(-c3ccncc3)n2)cc1[N+](=O)[O-] | 33.7 | –
7.77 | Cc1cc(-c2nc(-c3ccc(OCC(C)C)c(C#N)c3)n[nH]2)ccn1 | 46 | –
– | Oc1ncnc2[nH]ncc12 [ALLOPURINOL] | -3.3 | Activity [9]: 35.9%
8.28 | N#Cc1cc(-c2n[nH]c(-c3ccncc3)n2)ccn1 [TOPIROXOSTAT] | 51.1 | Activity [9]: 59.9%; bioavailability [10]: 69.6%; half-life [11]: 19.7 h; inhibition at 10 µM [5]: 18.6%
